According to ChEMBL document CHEMBL4342509, “New 8-Nitroquinolinone Derivative Displaying Submicromolar in Vitro Activities against Both Trypanosoma brucei and cruzi” (ACS Med Chem Lett, 2020):

Tests used:
[1] = system: Trypanosoma brucei brucei; assay: Antitrypanosomal activity against Trypanosoma brucei brucei AnTat 1.9 trypomastigotes assessed as reduction in parasite viability incubated for 69 hrs by Alamar Blue dye based assay; assay type: functional, organism-based; conditions: AnTat 1.9, 69 h
Method in brief: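 Bloodstream AnTat 1.9 parasites grown at 37°C, 5% CO₂ in MEM with Earle's salts (Baltz-type) plus 0.5 mM mercaptoethanol, 1.5 mM L-cysteine, 0.05 mM bathocuproine sulfate and 20% heat-inactivated horse serum. EC50 from nonlinear regression, three independent experiments in duplicate.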

Leishmania infantum = assay: Antileishmanial activity against Leishmania infantum MHOM/MA/67/ITMAP-263 axenic amastigotes expressing luciferase plasmid assessed as reduction in parasite viability incubated for 48 hrs by Steady Glow reagent based luminescence assay; assay type: functional, organism-based; conditions: MHOM/MA/67/ITMAP-263, 48 h
[2] = Half life in NMRI mouse at 25 mg/Kg, ig measured up to 24 hrs by LCMS analysis; assay type: ADME; conditions: in vivo, po
HepG2 = assay: (§1) Cytotoxicity against human HepG2 cells assessed as reduction in cell viability incubated for 72 hrs by MTT assay; assay type: cell-based; conditions: hepg2, 72 h
Trypanosoma cruzi = assay: Antitrypanosomal activity against Trypanosoma cruzi CL Brener amastigotes infected in African green monkey Vero cells assessed as reduction in parasite growth incubated for 120 hrs at 24 hrs post-infection and measured on day 6 post-infection by hemocytometer based light microscopy; assay type: functional, organism-based
Method in brief: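 Compounds, 2–4-fold serial dilutions over 0,1–25 µM final, applied for 120 h at 37°C. On day 6, released trypomastigotes pooled, centrifuged and counted by haemocytometer. EC50 by nonlinear regression; two experiments, triplicate wells.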

[3] = Selectivity index, ratio of CC50 for human HepG2 cells to EC50 for Trypanosoma brucei brucei trypomastigotes AnTat 1.9; assay type: toxicity; conditions: read-out: Ratio CC50/EC50
[4] = system: Trypanosoma brucei brucei; assay: Antitrypanosomal activity against bloodstream form of wild type Trypanosoma brucei brucei S427 trypomastigotes assessed as inhibition of parasite growth; assay type: functional, organism-based
[5] = Permeability of the compound in pH 7.4 Prisma HT buffer at 100 uM incubated for 4 hrs by PAMPA-BBB assay method; assay type: ADME; conditions: read-out: permeability
Leishmania donovani [6] = assay: Selectivity index, ratio of EC50 for wild type Leishmania donovani BOB (MHOM/SD/62/1S-CL2D) promastigotes to EC50 for Leishmania donovani BOB (MHOM/SD/62/1S-CL2D) promastigotes overexpressing NTR1; assay type: functional
Leishmania donovani [7] = assay: Antileishmanial activity against wild type Leishmania donovani BOB (MHOM/SD/62/1S-CL2D) promastigotes assessed as inhibition of parasite growth incubated for 72 hrs by resazurin dye based assay; assay type: functional, organism-based
Method in brief: (§2)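 LdBOB promastigotes grown at 26 °C in modified M199; NTR1- or NTR2-overexpressing lines kept under nourseothricin (100 µg/mL). Triplicate cultures seeded at 5×10^4 parasites/mL with drug for 72 h; 50 µM resazurin added, fluorescence (ex 528/em 590 nm) read after a further 4 h.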

[8] = Microsomal stability in CD-1 mouse liver microsomes in presence of NADP measured up to 40 mins by LC-MS analysis; assay type: ADME, Microsome
Method in brief: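 Compound incubated in duplicate with female CD-1 mouse microsomes at 37°C in 50 mM phosphate pH 7.4. Cofactors: 5 mM MgCl₂, 1 mM NADP, 0.4 U/mL G6PDH and 5 mM glucose-6-phosphate. […] Propranolol reference.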

Leishmania donovani [9] = assay: Antileishmanial activity against Leishmania donovani BOB (MHOM/SD/62/1S-CL2D) promastigotes overexpressing NTR2 assessed as inhibition of parasite growth incubated for 72 hrs by resazurin dye based assay; assay type: functional, organism-based; method in brief: as §2
Leishmania donovani [10] = assay: Antileishmanial activity against Leishmania donovani BOB (MHOM/SD/62/1S-CL2D) promastigotes overexpressing NTR1 assessed as inhibition of parasite growth incubated for 72 hrs by resazurin dye based assay; assay type: functional, organism-based; method in brief: as §2
[11] = Electrochemical behavior of the compound assessed as redox potential corrected toward normal hydrogen electrode by cyclic voltammetry
[12] = system: Trypanosoma brucei brucei; assay: Antitrypanosomal activity against blood stream form of Trypanosoma brucei brucei S427 trypomastigotes overexpressing NTR assessed as inhibition of parasite growth; assay type: functional, organism-based
[13] = system: Trypanosoma brucei brucei; assay: Selectivity index, ratio of EC50 for bloodstream form of wild type Trypanosoma brucei brucei S427 trypomastigotes to EC50 for blood stream form of Trypanosoma brucei brucei S427 trypomastigotes overexpressing NTR; assay type: functional
Plasma proteins = assay: Plasma protein binding incubated for 4 hrs by LCMS analysis
[14] = as §1; assay type: cell-based; conditions: HepG2 cells

| Structure (SMILES) | EC50 [1] | EC50 (Leishmania infantum) | CC50 (HepG2) | selectivity ratio [3] | Activity [11] | other results |
| --- | --- | --- | --- | --- | --- | --- |
| CSc1ccc(OCc2ncc([N+](=O)[O-])n2C)cc1 [FEXINIDAZOLE] | 0.4 µM | 3.4 µM | > 200 µM | > 500 | – | half-life [2]: 48 min; EC50 (Trypanosoma cruzi): 3 µM |
| O=c1[nH]c2c([N+](=O)[O-])cc(C(F)(F)F)cc2cc1Cl | 0.57 µM | 9.2 µM | 31.4 µM | 55 | – | – |
| O=c1[nH]c2c([N+](=O)[O-])cc(C(F)(F)F)cc2cc1Br | 0.2 µM | 3.9 µM | 41.3 µM | 206 | -0.36 V | EC50 [4]: 6.7 µM; Papp at 4 h, 100 µM [5]: 45 ×10⁻⁶ cm/s; Ratio EC50 (Leishmania donovani [6]): 3.5; EC50 (Leishmania donovani [7]): 4.1 µM; t1/2 [8]: > 40 min; EC50 (Leishmania donovani [9]): 4.9 µM; EC50 (Leishmania donovani [10]): 1.2 µM; EC50 [12]: 0.9 µM; Ratio EC50 [13]: 7; Activity (Plasma proteins): 99.4% |
| O=c1[nH]c2c([N+](=O)[O-])cccc2cc1Cl | 1.2 µM | 16 µM | – | 71 | -0.47 V | – |
| O=c1ccc2cc(C(F)(F)F)ccc2[nH]1 | > 50 µM | > 100 µM | > 100 µM | – | – | – |
| O=c1[nH]c2c([N+](=O)[O-])cccc2cc1Br | – | – | – | 48 | -0.45 V | EC50 [4]: 17.7 µM; EC50 (Leishmania donovani [7]): 5.9 µM; EC50 (Leishmania donovani [9]): 4.6 µM; EC50 (Leishmania donovani [10]): 0.47 µM; EC50 [12]: 3.9 µM |
| O=C(O)c1ccc(-c2cc3cccc([N+](=O)[O-])c3[nH]c2=O)cc1 | 1.5 µM | > 100 µM | – | 80 | -0.56 V | EC50 [4]: 5.4 µM; CC50 at 72 h [14]: 120 µM; EC50 [12]: 4.2 µM |
| NCCCC(N)(C(=O)O)C(F)F (stereo unspecified) [EFLORNITHINE] | 13.3 µM | – | > 100 µM | – | – | – |
| CCCCCCCCCCCCCCCCOP(=O)([O-])OCC[N+](C)(C)C [MILTEFOSINE] | – | 0.8 µM | – | – | – | – |
| O=C(Cn1ccnc1[N+](=O)[O-])NCc1ccccc1 [BENZNIDAZOLE] | – | – | – | – | – | EC50 (Trypanosoma cruzi): 0.5 µM |
| Nc1cc(C(F)(F)F)cc2cc(Br)c(=O)[nH]c12 | 8.7 µM | > 100 µM | > 100 µM | > 11 | – | – |
| O=c1[nH]c2c([N+](=O)[O-])cc(C#CCO)cc2cc1Cl | 1 µM | 8.9 µM | 30.9 µM | 31 | – | – |
| O=c1[nH]c2ccc(C(F)(F)F)cc2cc1Cl | > 50 µM | > 100 µM | > 100 µM | – | – | – |
